Compound activity as filed in PubChem BioAssay.
This is a sample that favours compounds with a hit; in the whole collection about 4.8% have one here.
UCH37 inh = inhibitors of human deubiquitinating enzyme UCH37. AID 588478. hit rate 0.33% among 330,000. purified proteasome/UCH37, Ub-AMC cleavage fluorescence. inhibition, % (no concentration beside the values). Q9Y5K5;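 active = mean inhibition over replicate wells above about 20%, limit read from the data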;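 note: 0% = compound-free wells with enzyme and 100% = wells lacking proteasome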
Target sequence (Q9Y5K5 whole entry, looked up): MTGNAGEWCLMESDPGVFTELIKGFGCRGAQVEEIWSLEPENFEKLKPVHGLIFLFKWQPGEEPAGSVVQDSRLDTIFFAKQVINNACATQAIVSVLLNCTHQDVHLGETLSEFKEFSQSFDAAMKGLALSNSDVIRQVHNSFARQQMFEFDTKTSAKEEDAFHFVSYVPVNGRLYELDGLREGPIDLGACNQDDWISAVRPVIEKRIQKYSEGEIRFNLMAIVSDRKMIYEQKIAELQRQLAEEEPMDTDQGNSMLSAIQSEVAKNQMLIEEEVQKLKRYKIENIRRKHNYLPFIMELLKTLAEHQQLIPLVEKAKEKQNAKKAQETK
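Assay system: Proteasome-bound UCH37. Buffer or medium: pH 7.4 Tris-HCl (50 mM) with ovalbumin, ATP-MgCl2, DTT. Incubation: 30 min preincubation with enzyme, 25 min cleavage at room temperature. Measured by: fluorescence, ex 355 nm, em 460 nm. Read-out basis: percent inhibition. Control set: wells without proteasome as full block, compound-free enzyme plus substrate as uninhibited.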
Calb FLC = affects C. albicans growth with fluconazole | growth inhibition, % (no concentration beside the values) | hit rate 0.57% among 300,000 | C. albicans CaCi-2 + fluconazole, Alamar Blue growth, 48 h;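 active = growth inhibition above about 58% in most replicates, limit read from the data, passing the limit was not always enough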;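 note: all wells also contain fluconazole at 8 µg/ml as a sub-toxic cotreatment; 0% = median of DMSO wells and 100% = median of geldanamycin control wells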
NALP1 inh = NALP1 inhibition; S. cerevisiae NALP1/ASC/caspase-1 growth, X-gal OD620, 72 h; inhibition, % at 10 µM; hit rate 0.61% among 280,000; AID 2071; in the data active = inhibition mostly above about 24%, no sharp cut-off; inactive = mostly below about 32%
ATG4B inhibitor = blocks human ATG4B protease cleavage of LC3 substrate | inhibition, % at 8.33 µM | hit rate 0.51% among 340,000 | ATG4B cleavage of LC3-PLA2, NBD-HPC fluorescence, 1 h; in the data active = inhibition above about 40%
NLRP3 yeast inh = blocks the NALP3 inflammasome reconstituted in yeast; Yeast reconstituted NLRP3/ASC/caspase-1, beta-gal luminescence, 24 h; hit rate 0.39% among 330,000; AID 2825; inhibition, % at 10 µM;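 active = inhibition of 50% or more; inactive = inhibition below 50%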;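 note: plate controls were induced DMSO wells for no effect and uninduced yeast grown without galactose for full effect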
ALR H2O2 inh = inhibitors of human sulfhydryl oxidase ALR; hit rate 3.8% among 290,000; AID 485317; purified ALR, DTT oxidation, H2O2 HRP-luminol luminescence; P55789; inhibition, % (concentration not given with the values);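 active = mean replicate inhibition above about 79%, with every replicate also reaching it, limit read from the data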
Target sequence (P55789 whole entry, looked up): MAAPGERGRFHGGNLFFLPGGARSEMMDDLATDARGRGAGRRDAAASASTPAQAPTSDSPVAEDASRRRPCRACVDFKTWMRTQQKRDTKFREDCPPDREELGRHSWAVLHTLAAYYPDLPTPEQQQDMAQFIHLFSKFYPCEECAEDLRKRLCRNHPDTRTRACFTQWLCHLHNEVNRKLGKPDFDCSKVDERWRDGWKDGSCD
Starred values were filed as active, the others as inactive; i = inactive; ? = inconclusive; . = no result shown.

SMILES	UCH37 inh	Calb FLC	NALP1 inh	ATG4B inhibitor	NLRP3 yeast inh	ALR H2O2 inh
COc1cccc(-c2nc(CS(=O)(=O)CC(=O)N3CCc4ccccc4C3)c(C)o2)c1	2	4	30	-3	-3	33
Cc1nc(C#N)c(N/N=C/c2cccc(Cl)c2)o1	.	28	43	-5	1	97*
CC(=O)Cc1nsc(Nc2ccc(Cl)cc2)n1	-2	118*	-5	-5	16	-1
CC1CN(C(=O)C(C)Sc2nc3ccccc3s2)CC(C)O1 (configuration not stated)	3	-2	4	-6	22	99*
O=C(CCS(=O)(=O)c1ccccc1)Nc1nc2cc3c(cc2s1)OCCO3	1	82*	28	-19	23	-12
CCC(C)(C)NC(=O)Cc1ccccc1OC	-1	-2	41*	1	12	5
Cc1cccc(C(=O)ON=C(c2ccccc2)c2cccnc2)c1	1	.	.	.	.	.
Oc1ccc(/C=N/N2CCN(Cc3ccccc3)CC2)cc1	.	3	-5	4	20	82*
Cc1ccccc1C(=O)NNC(=S)NC(=O)c1cccs1	1	13	-5	-7	18	8
COc1cc(OC)cc(C(=O)Oc2c(CN3CCOCC3)cc(Cl)c3cccnc23)c1	7	113*	14	-8	33	1
Cn1c(N2CCOCC2)c(C=NOC(=O)c2ccc(F)cc2)c2ccccc21	-4	.	.	.	.	.
CC1(C)OC(c2ccccc2)=C/C(=C\C=NNC(=O)c2ccncc2)O1	13	.	.	.	.	.
CCOC(=O)c1c(C)n(C)c2ccc(OCCN(C)C)cc12	4	2	14	3	2	-3
Cc1cc(=O)n2nc(N3CCC(C(=O)N4CCN(Cc5ccccc5)CC4)CC3)sc2n1	24*	-7	-2	6	-5	-5
O=C(CCCCCNC(=O)N1CCn2c1nc1ccccc12)N[C@H](C(=O)O)c1ccccc1	1	0	12	-30	1	-30
O=C(NN=Cc1ccncc1)C12CC3CC(CC(C3)C1)C2	1	.	.	.	.	.
COC(=O)[C@@]1(Cc2ccc(OC)cc2)[C@@H]2C(=CC(=O)[C@H]2CC(=O)C(=O)N(C)C)CN1C(=O)c1ccccc1	4	.	14	-8	2	6
CN(C)CCCNc1cc(-c2ccccc2)nc2cc(-c3cccc(F)c3)nn12	-349	-6	26*	3	39	35
CC(=NNC(=O)c1ccccc1)c1cc2cc([N+](=O)[O-])ccc2oc1=O	5	.	.	.	.	.
O=C1/C(=C/c2ccc(O)c(O)c2)Oc2cc(O)ccc21	3	.	-16	-4	14	98*
CN1CCN(c2ccc(Cl)cc2NC(=O)C2COc3ccccc3O2)CC1 (configuration not stated)	0	-18	32*	-5	20	-8
O=C(CN(Cc1ccco1)S(=O)(=O)c1ccccc1)NN=Cc1cccc(O)c1	1	.	.	.	.	.
CC(C)Oc1ccc(C=NNC(=O)c2ccc(N(Cc3ccccc3)S(C)(=O)=O)cc2)cc1	1	.	.	.	.	.
Cc1oc(-c2ccccc2F)nc1CS(=O)(=O)CC(=O)NCCN1CCCC1	-2	6	29*	-6	3	-1
Cc1ccc(S(=O)(=O)c2ncccc2N)cc1	-23	-10	-3	3	-7	.
SMILES	UCH37 inh	Calb FLC	NALP1 inh	ATG4B inhibitor	NLRP3 yeast inh	ALR H2O2 inh
COC(=O)c1c(N2C(=O)CC(Sc3ccccc3C(=O)O)C2=O)sc(C)c1C (configuration not stated)	3	6	22*	3	1	12
Cc1[nH]n(-c2ccccc2)c(=O)c1C=NN(c1ccccc1)c1ccccc1	2	.	.	.	.	.
CCN(CC)CCn1c2c(c(SCC(=O)Nc3cc(OC)cc(OC)c3)nc1=O)CCC2	5	-6	.	-5	2	96*
Cc1ccc(N2CCN(C(=O)c3cc(COc4c(C)cccc4C)on3)CC2)c(C)c1	4	0	6	11	5	-1
C[n+]1c2n(c3ccccc31)N=C(c1ccc(Cl)cc1)CS2	11	?	35	4	-1	99*
Oc1c(Cl)cc(Cl)cc1CNc1ccc(Br)cn1	5	-4	-13	8	-9	93*
CCOc1ccc(C=Nn2nnnc2N)cc1OCC	-24	.	.	.	.	.
O=C(NN=Cc1ccc(OC(=O)c2ccco2)cc1)c1ccc(Cl)cc1	1	.	.	.	.	.
CC(C)(C)c1cc(NCCCn2ccnc2)n2ncc(-c3ccc(Cl)cc3)c2n1	i	10	14	23	19	-2
CCOc1ccc(N2CC(C(=O)Nc3ccccc3OC)CC2=O)cc1 (configuration not stated)	4	-1	-13	4	9	-11
CCOc1ccc(-c2nc(CSCC(=O)N3CCN(c4cccc(OC)c4)CC3)c(C)o2)cc1	6	0	-24	-24	0	99*
CCCc1c(C(=O)NN=Cc2sccc2C)nnn1-c1nonc1N	3	.	.	.	.	.
O=C1C(c2ccccc2)=[N+]([O-])c2ccccc21	-17	41	.	-17	25	91*
COc1ccc(C=NNC(=O)c2ccccc2)cc1COc1ccccc1	3	.	.	.	.	.
Cn1c(=O)c(C(=O)NCCc2ccccc2)c(O)c2ccccc21	3	89*	21	4	21	7
CC(=NN1CCN(c2ccccn2)CC1)c1ccc([N+](=O)[O-])cc1	4	.	.	.	.	.
COc1cc(C(=O)O/N=C2\C=CC(=O)C(C)=C2)cc(OC)c1OC	.	21	18	-6	3	98*
N=c1sccn1CC(=O)Nc1ccc(SC(F)F)cc1	5	-6	25	8	12	98*
NC(N)=NN=Cc1ccc(Cl)cc1Cl	2	.	.	.	.	.
COc1cc(/C(C)=N/N2CCN(Cc3ccc(C)cc3)CC2)ccc1O	.	-1	6	-7	4	89*
COc1ccc(C2=NN(c3ccccc3)C(c3cn(CCC(=O)O)nc3-c3ccccc3)C2)cc1 (configuration not stated)	-337	37	-11	7	-3	94*
COc1ccc(OC)c(N(CC(=O)N2CCCCC2)S(=O)(=O)c2ccc(OC)c(OC)c2)c1	2	3	5	6	27	-10
O=C(CSC(=S)N1CCOCC1)c1cc2ccccc2oc1=O	3	-3	2	7	-2	96*
CCOc1cc(C=NN=C(N)c2nonc2N)cc(Br)c1OCc1cccc2ccccc12	5	.	.	.	.	.
Cc1nn(-c2ccccc2)c(C)c1C=NNS(=O)(=O)c1ccc(Cl)cc1	4	.	.	.	.	.
COc1ccc(C(=O)n2cc(C(=O)c3cc(C)ccc3O)cn2)cc1	2	-10	27	-2	11	98*
Cc1n[nH]c(=S)n1N=Cc1ccc(-c2ccccc2[N+](=O)[O-])o1	5	.	.	.	.	.
